Measurements published in paper PMC6921677 (ACS Omega, 2019).
Where two headings read alike, the source gives them in different places.

Assays:
[1] = test system: K. pneumoniae (ATCC 13882); assay: crystal violet biofilm inhibition assay, K. pneumoniae; assay type: cell-based, Klebsiella pneumoniae; settings: for K. pneumonia % inhibition ± S.D: biofilm inhibition at 250 μM; for K. pneumonia MBIC dose: biofilm inhibitory concentration, 24 h, crystal violet
Summary of the method: (§1)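 Strains cultured in tryptone soya broth or agar. Test compound twofold serially diluted (500–1 μM) in TSB and inoculated at 5 x 10^5 CFU/mL. Incubated 24 h at 37 °C. Medium discarded and wells washed with sterile water, then stained with 0.1% w/v crystal violet for 15 min. Washed and air-dried; bound dye taken up in 30% v/v acetic acid. A590 gave percent biofilm inhibition.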

[2] = test system: NIH-3T3 (mouse normal fibroblast); assay: MTT cell cytotoxicity assay, NIH-3T3; assay type: cell-based; settings: read-out: NIH-3T3 IC50 ± S.D
Summary of the method: (§2)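 Cells maintained in high-glucose DMEM with 2 mM L-glutamine, 10% FBS and 1% antibiotics, passaged before 70% confluency. Seeded at 10 000/well, left overnight at 37 °C, washed, then exposed to a range of test compound concentrations for 48 h. MTT (0.5 mg/mL as added) for 4 h, formazan dissolved in DMSO, OD 570 nm. IC50 fitted from percent inhibition.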

S. aureus (NCTC 6571) = assay: crystal violet biofilm inhibition assay, S. aureus; assay type: cell-based, Staphylococcus aureus; settings: biofilm inhibition at 500 μM
Summary of the method: as §1

[3] = test system: A. baumannii (ATCC 19606); assay: crystal violet biofilm inhibition assay, A. baumannii; assay type: cell-based, Acinetobacter baumannii; settings: for A. baumannii MBIC dose: biofilm inhibitory concentration, 24 h, crystal violet
Summary of the method: as §1

E. coli (ATCC 25922) = assay: crystal violet biofilm inhibition assay, E. coli; assay type: cell-based, Escherichia coli; settings: for E. coli % Inhibition ± S.D: biofilm inhibition at 250 μM; for E. coli MBIC dose: biofilm inhibitory concentration, 24 h, crystal violet
Summary of the method: as §1

CAL-27 (oral cancer) = assay: MTT cell cytotoxicity assay, CAL-27; assay type: cell-based; settings: Homo sapiens, CAL-27, 48 h, read-out: CAL-27 IC50 ± S.D
Summary of the method: as §2

NCI-H460 (lung cancer) = assay: MTT cell cytotoxicity assay, NCI-H460; assay type: cell-based; settings: Homo sapiens, NCI-H460, 48 h, read-out: NCI-H460 IC50 ± S.D
Summary of the method: as §2

Row | Structure (SMILES) | K. pneumonia % inhibition ± S.D [1] [%] | K. pneumonia MBIC dose [1] [µM] | IC50 ([2]; MTT, 48 h treatment, normal mouse fibroblast) [µM] | S. aureus % Inhibition ± S.D (S. aureus (NCTC 6571)) | A. baumannii % Inhibition ± S.D ([3]; biofilm inhibition at 125 μM) [%] | A. baumannii MBIC dose [3] [µM] | E. coli % Inhibition ± S.D (E. coli (ATCC 25922)) [%] | E. coli MBIC dose (E. coli (ATCC 25922)) [µM] | IC50 ([2]; Mus musculus, NIH3T3, 48 h) [µM] | IC50 (CAL-27 (oral cancer)) [nM] | IC50 (NCI-H460 (lung cancer)) [µM] | A. baumannii % Inhibition ± S.D ([3]; biofilm inhibition at 250 μM) [%]
1 | O.O.O=C([O-])Cc1ccccc1Nc1c(Cl)cccc1Cl.[Li+].c1cnc2c(c1)ccc1cccnc12 [Complex 3, [Li(phen)(H2O)2][dcf]] | 77.91 ± 0.062 | 250 | 135 ± 4.96 | 3.306 ± 0.166% | 87.924 ± 0.073 | 125 | 76.22 ± 0.026 | 250 |  |  |  | 
2 | O=c1[nH]cc(F)c(=O)[nH]1 [5-fluorouracil] |  |  |  |  |  |  |  |  | > 100 | 2410 ± 890 | 4.54 ± 1.67 | 
3 | O.O.O.O.O=C([O-])Cc1ccccc1Nc1c(Cl)cccc1Cl.O=C([O-])Cc1ccccc1Nc1c(Cl)cccc1Cl.[K+].[K+].c1cnc2c(c1)ccc1cccnc12.c1cnc2c(c1)ccc1cccnc12 [Complex 2, [K2(phen)2(dcf)2(H2O)4]] | 77.26 ± 0.063 | 250 |  | –1.497 ± 0.288% |  | 250 | 72 ± 0.091 | 250 |  |  |  | 86.158 ± 0.068
